Assay results taken from ChEMBL document CHEMBL5724801, “EUbOPEN Chemogenomics Library - Multiplex” (2024).
Where “and” joins values, the source holds several entries; their conditions need not be identical. Equal entries are not always repeated.

Tested on: HEK-293T
Assay: Multiplex assay against HEK293T
Format: toxicity, cell-based
Conditions: human
In short: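 Four dyes were applied at seeding to live cells: Hoechst33342, BioTracker Green Microtubule Cytoskeleton Dye, MitoTracker Red and Annexin V Alexa Fluor 680. Imaging after compound addition used a CQ1 microscope at 37°C and 5% CO2. CellPathfinder machine-learning gating then sorted cells into Hoechst high-intensity objects or normal cells, normal cells into healthy, pyknosed or fragmented nuclei, and pyknosed cells into mitotic or apoptotic, with tubulin, mitochondrial-mass and membrane-permeability phenotypes given as per cents of healthy-nucleus cells.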

[1] = 12 h, 1 µM, compound concentration 1 uM
[2] = 12 h, 10 µM, compound concentration 10 uM
[3] = 24 h, 1 µM, compound concentration 1 uM
[4] = 24 h, 10 µM, compound concentration 10 uM
[5] = 48 h, 1 µM, compound concentration 1 uM
[6] = 48 h, 10 µM, compound concentration 10 uM

Cl.N=C(N)NC(=O)Cc1c(Cl)cccc1Cl [GUANFACINE HYDROCHLORIDE]
Population Apoptotic (%) [1]: 29% and 47% | Population Fragmented Nuclei (%) [1]: 3% and 5% | Population Healthy Nuclei (%) [1]: 84% and 76% | Population Hoechst High Intensity Objects (%) [1]: 7% and 12% | Population Membrane Permeable-Phenotype (%) [1]: 0% | Population Mitochondria Different-Phenotype (%) [1]: 46% and 67% | Population Mitotic Cells (%) [1]: 70% and 52% | Population Normal (%) [1]: 92% and 87% | Population Pyknosed Nuclei (%) [1]: 11% and 17% | Population Tubulin-Different-Phenotype (%) [1]: 31% | Total Cell Count [1]: 384 and 289 | Population Apoptotic (%) [2]: 52% and 34% | Population Fragmented Nuclei (%) [2]: 12% and 8% | Population Healthy Nuclei (%) [2]: 67% and 77% | Population Hoechst High Intensity Objects (%) [2]: 7% and 10% | Population Membrane Permeable-Phenotype (%) [2]: 0% | Population Mitochondria Different-Phenotype (%) [2]: 61% and 69% | Population Mitotic Cells (%) [2]: 47% and 65% | Population Normal (%) [2]: 92% and 89% | Population Pyknosed Nuclei (%) [2]: 20% and 14% | Population Tubulin-Different-Phenotype (%) [2]: 43% and 38% | Total Cell Count [2]: 296 and 365 | Population Apoptotic (%) [3]: 36% and 50% | Population Fragmented Nuclei (%) [3]: 8% and 4% | Population Healthy Nuclei (%) [3]: 80% and 83% | Population Hoechst High Intensity Objects (%) [3]: 4% and 10% | Population Membrane Permeable-Phenotype (%) [3]: 0% | Population Mitochondria Different-Phenotype (%) [3]: 27% and 42% | Population Mitotic Cells (%) [3]: 63% and 50% | Population Normal (%) [3]: 95% and 89% | Population Pyknosed Nuclei (%) [3]: 11% | Population Tubulin-Different-Phenotype (%) [3]: 21% and 19% | Total Cell Count [3]: 493 and 344 | Population Apoptotic (%) [4]: 46% and 36% | Population Fragmented Nuclei (%) [4]: 11% and 6% | Population Healthy Nuclei (%) [4]: 75% and 83% | Population Hoechst High Intensity Objects (%) [4]: 7% and 9% | Population Membrane Permeable-Phenotype (%) [4]: 0% | Population Mitochondria Different-Phenotype (%) [4]: 48% and 50% | Population Mitotic Cells (%) [4]: 53% and 63% | Population Normal (%) [4]: 92% and 90% | Population Pyknosed Nuclei (%) [4]: 12% and 10% | Population Tubulin-Different-Phenotype (%) [4]: 39% and 27% | Total Cell Count [4]: 343 and 454 | Population Apoptotic (%) [5]: 15% and 34% | Population Fragmented Nuclei (%) [5]: 15% and 10% | Population Healthy Nuclei (%) [5]: 78% and 79% | Population Hoechst High Intensity Objects (%) [5]: 2% and 7% | Population Membrane Permeable-Phenotype (%) [5]: 1% and 0% | Population Mitochondria Different-Phenotype (%) [5]: 22% and 32% | Population Mitotic Cells (%) [5]: 84% and 65% | Population Normal (%) [5]: 97% and 92% | Population Pyknosed Nuclei (%) [5]: 6% and 9% | Population Tubulin-Different-Phenotype (%) [5]: 21% and 14% | Total Cell Count [5]: 680 and 560 | Population Apoptotic (%) [6]: 47% and 50% | Population Fragmented Nuclei (%) [6]: 17% and 12% | Population Healthy Nuclei (%) [6]: 73% and 80% | Population Hoechst High Intensity Objects (%) [6]: 6% and 10% | Population Membrane Permeable-Phenotype (%) [6]: 0% | Population Mitochondria Different-Phenotype (%) [6]: 31% and 33% | Population Mitotic Cells (%) [6]: 52% and 50% | Population Normal (%) [6]: 93% and 89% | Population Pyknosed Nuclei (%) [6]: 9% and 6% | Population Tubulin-Different-Phenotype (%) [6]: 14% and 20% | Total Cell Count [6]: 421 and 612

Cl.Cl.OCCOCCN1CCN(C(c2ccccc2)c2ccc(Cl)cc2)CC1 (stereo unspecified) [HYDROXYZINE HYDROCHLORIDE]
Population Apoptotic (%) [1]: 34% and 70% | Population Fragmented Nuclei (%) [1]: 7% and 5% | Population Healthy Nuclei (%) [1]: 79% and 84% | Population Hoechst High Intensity Objects (%) [1]: 6% and 9% | Population Membrane Permeable-Phenotype (%) [1]: 0% | Population Mitochondria Different-Phenotype (%) [1]: 48% and 58% | Population Mitotic Cells (%) [1]: 66% and 29% | Population Normal (%) [1]: 93% and 90% | Population Pyknosed Nuclei (%) [1]: 13% and 9% | Population Tubulin-Different-Phenotype (%) [1]: 24% and 28% | Total Cell Count [1]: 394 and 362 | Population Apoptotic (%) [2]: 49% and 68% | Population Fragmented Nuclei (%) [2]: 8% and 6% | Population Healthy Nuclei (%) [2]: 71% and 73% | Population Hoechst High Intensity Objects (%) [2]: 11% and 19% | Population Membrane Permeable-Phenotype (%) [2]: 0% and 1% | Population Mitochondria Different-Phenotype (%) [2]: 71% and 83% | Population Mitotic Cells (%) [2]: 50% and 31% | Population Normal (%) [2]: 88% and 80% | Population Pyknosed Nuclei (%) [2]: 19% and 20% | Population Tubulin-Different-Phenotype (%) [2]: 65% and 59% | Total Cell Count [2]: 354 and 327 | Population Apoptotic (%) [3]: 22% and 43% | Population Fragmented Nuclei (%) [3]: 10% and 11% | Population Healthy Nuclei (%) [3]: 78% | Population Membrane Permeable-Phenotype (%) [3]: 0% | Population Mitochondria Different-Phenotype (%) [3]: 34% and 41% | Population Mitotic Cells (%) [3]: 77% and 56% | Population Normal (%) [3]: 97% and 86% | Population Pyknosed Nuclei (%) [3]: 11% and 9% | Population Tubulin-Different-Phenotype (%) [3]: 22% and 17% | Total Cell Count [3]: 566 and 481 | Population Apoptotic (%) [4]: 29% and 59% | Population Fragmented Nuclei (%) [4]: 10% and 8% | Population Healthy Nuclei (%) [4]: 74% and 71% | Population Hoechst High Intensity Objects (%) [4]: 8% and 22% | Population Membrane Permeable-Phenotype (%) [4]: 0% | Population Mitochondria Different-Phenotype (%) [4]: 55% and 72% | Population Mitotic Cells (%) [4]: 70% and 40% | Population Normal (%) [4]: 91% and 77% | Population Pyknosed Nuclei (%) [4]: 15% and 19% | Population Tubulin-Different-Phenotype (%) [4]: 49% and 43% | Total Cell Count [4]: 472 and 383 | Population Apoptotic (%) [5]: 23% and 46% | Population Fragmented Nuclei (%) [5]: 14% | Population Healthy Nuclei (%) [5]: 79% | Population Hoechst High Intensity Objects (%) [5]: 1% and 3% | Population Membrane Permeable-Phenotype (%) [5]: 1% and 0% | Population Mitochondria Different-Phenotype (%) [5]: 19% | Population Mitotic Cells (%) [5]: 76% and 53% | Population Normal (%) [5]: 98% and 96% | Population Pyknosed Nuclei (%) [5]: 5% and 6% | Population Tubulin-Different-Phenotype (%) [5]: 14% and 12% | Total Cell Count [5]: 932 and 676 | Population Apoptotic (%) [6]: 38% and 60% | Population Fragmented Nuclei (%) [6]: 14% and 15% | Population Healthy Nuclei (%) [6]: 76% and 72% | Population Hoechst High Intensity Objects (%) [6]: 6% and 16% | Population Membrane Permeable-Phenotype (%) [6]: 0% | Population Mitochondria Different-Phenotype (%) [6]: 45% and 53% | Population Mitotic Cells (%) [6]: 61% and 40% | Population Normal (%) [6]: 93% and 83% | Population Pyknosed Nuclei (%) [6]: 9% and 12% | Population Tubulin-Different-Phenotype (%) [6]: 35% | Total Cell Count [6]: 627 and 539
